Data set [1] concerns the target Retinoic acid receptor RXR-alpha/oxysterols receptor LXR-beta (Homo sapiens, UniProt P55055). As to the kind of experiment: Binding affinity to His-LXRbeta/FLAG-RXRalpha (unknown origin) by FITC-labeled T0901317 based fluorescence polarization assay. It is filed as protein-complex assay. A general note: In fluorescence polarisation assays a small probe gives low polarisation when free and higher when bound to something large.

Data set [2] has as its target Retinoic acid receptor RXR-alpha/oxysterols receptor LXR-alpha (Homo sapiens, UniProt Q13133). The data set is described as follows: Binding affinity to His-LXRalpha/FLAG-RXRalpha (unknown origin) by FITC-labeled T0901317 based fluorescence polarization assay. Type of data set: protein-complex assay.
Data set [3] deals with RAW264.7. As to the kind of experiment: […] of cholesterol efflux in mouse RAW264.7 cells at 0.1 using [4-14C]-cholesterol incubated for 24 hrs by scintillation counting method relative to T0901317. Type of data set: functional. The essentials: (§1)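 RAW264.7 cells were labeled 2 days with 0.2 µCi/ml [4-14C]-cholesterol in DMEM/1% FBS and washed with 0.2% BSA/PBS. Medium with or without 10 µg/ml apoAI was added, with compound (final 0.01–1 µM) or DMSO, for about 24 h. Medium and cell radioactivity were counted. ApoAI-dependent efflux % = efflux(+apoAI) minus mean efflux(−apoAI); % efficacy is given at the stated concentration.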

For data set [4], the target named is T1, Oxysterols receptor LXR-alpha (Homo sapiens) (UniProt Q13133).
T1 sequence (whole entry): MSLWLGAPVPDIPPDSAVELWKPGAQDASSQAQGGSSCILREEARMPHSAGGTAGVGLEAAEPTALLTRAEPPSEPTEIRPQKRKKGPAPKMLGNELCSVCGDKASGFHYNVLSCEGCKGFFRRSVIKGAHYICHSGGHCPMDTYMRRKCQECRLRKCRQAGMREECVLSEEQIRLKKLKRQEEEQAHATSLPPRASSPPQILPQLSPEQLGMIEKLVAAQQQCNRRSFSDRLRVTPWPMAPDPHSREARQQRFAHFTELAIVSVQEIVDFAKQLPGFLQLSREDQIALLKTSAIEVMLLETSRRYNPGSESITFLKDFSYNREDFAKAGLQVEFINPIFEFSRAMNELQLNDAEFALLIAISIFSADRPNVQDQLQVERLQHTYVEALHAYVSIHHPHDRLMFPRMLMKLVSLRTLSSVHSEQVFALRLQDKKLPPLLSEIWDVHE
The data set is described as follows: Agonist activity at human LXRalpha expressed in African green monkey kidney CV1 cells co-expressing pTAL-LXRE including LXR response element incubated for 20 hrs by luciferase reporter gene assay relative to T0901317. It is filed as cell-based. The following applies: CV-1. The essentials:
(§2)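 CV-1 cells grown in DMEM with 10% charcoal/dextran-treated FBS at 37 °C, seeded 20 h before transfection. Cells were lipofected with pcDNA-hLXRa or pcDNA-hLXRb plus the pTAL-LXRE luciferase reporter. After 3 h, medium was added, then compound in DMSO. Incubation about 20 h before luciferase luminescence read-out.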

Data set [5] addresses T2, Oxysterols receptor LXR-beta (Homo sapiens) (UniProt P55055).
T2 sequence (whole entry): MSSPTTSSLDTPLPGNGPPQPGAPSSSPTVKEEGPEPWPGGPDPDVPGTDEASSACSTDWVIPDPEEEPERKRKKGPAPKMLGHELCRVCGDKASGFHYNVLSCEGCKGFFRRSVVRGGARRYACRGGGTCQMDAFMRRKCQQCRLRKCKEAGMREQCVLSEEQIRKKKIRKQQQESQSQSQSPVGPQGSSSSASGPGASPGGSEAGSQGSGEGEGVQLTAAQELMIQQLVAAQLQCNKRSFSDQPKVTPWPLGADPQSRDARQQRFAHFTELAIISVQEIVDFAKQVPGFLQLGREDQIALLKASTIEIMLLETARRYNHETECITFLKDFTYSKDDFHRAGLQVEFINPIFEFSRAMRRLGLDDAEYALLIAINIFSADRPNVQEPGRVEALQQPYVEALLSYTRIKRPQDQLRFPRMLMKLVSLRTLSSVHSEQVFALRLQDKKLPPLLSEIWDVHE
As to the kind of experiment: Agonist activity at human LXRbeta expressed in African green monkey kidney CV1 cells co-expressing pTAL-LXRE including LXR response element incubated for 20 hrs by luciferase reporter gene assay relative to T0901317. Type of data set: cell-based. The following applies: CV-1. Summed up:
as §2

Data set [6] concerns RAW264.7. As to the kind of experiment: […] of cholesterol efflux in mouse RAW264.7 cells at 1 uM using [4-14C]-cholesterol incubated for 24 hrs by scintillation counting method relative to T0901317. It is filed as functional. The essentials: as §1
In data set [7] the target is T3, Oxysterols receptor LXR-beta (Homo sapiens, UniProt P55055).
T3 sequence (P55055 whole entry): T2 sequence (whole entry)
As to the kind of experiment: Agonist activity at human LXRbeta expressed in African green monkey kidney CV1 cells co-expressing pTAL-LXRE including LXR response element incubated for 20 hrs by luciferase reporter gene assay. It is filed as cell-based, CV-1. The essentials:
as §2
On the technique in general: Reporter assays use an easily measured gene product as a stand-in for the process of interest.

For data set [8], the target named is T4, Oxysterols receptor LXR-alpha (Homo sapiens, UniProt Q13133).
T4 sequence (Q13133 whole entry): T1 sequence (whole entry)
The data set is described as follows: Agonist activity at human LXRalpha expressed in African green monkey kidney CV1 cells co-expressing pTAL-LXRE including LXR response element incubated for 20 hrs by luciferase reporter gene assay. Type of data set: cell-based, CV-1.

Data set [9] relates to Cynomolgus monkey. The data set is described as follows: Increase in ABCA1 mRNA expression in cynomolgus monkey blood at 0.1 to 10 mg/kg, po dosed daily for 14 days measured on day 1. Type of data set: functional, organism-based. The following applies: Macaca fascicularis. Summed up: (§3)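 Cynomolgus monkeys dosed daily by oral gavage at 0, 0.1, 0.3, 1, 3 or 10 mg/kg for 14 days, n = 6/group. Blood ABCA1 mRNA was measured on Day 1 and Day 14; plasma triglyceride was measured after single and repeated dosing. Mean + SE.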

Data set [10] concerns Mus musculus. As to the kind of experiment: Effect on SCD1 mRNA expression in C57Bl/6 mouse liver at 1 mg/kg, po dosed daily for 7 days. Type of data set: functional, organism-based. Summed up:
(§4)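 C57Bl/6 mice dosed daily by oral gavage at 1 mg/kg for 7 days, n = 5/group. Liver FAS and SCD-1 mRNA and plasma TG were then measured. Groups compared with vehicle by Dunnett's test, p <0.05.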

For data set [11], the system named is Mus musculus. The data set is described as follows: Toxicity in C57Bl/6 mouse assessed as effect on plasma triglyceride levels at 1 mg/kg, po dosed daily for 7 days. It is filed as organism-based. The following applies: in vivo, 168 h. Summed up:
as §4

A short description of data set [12]: Cmax in mouse at 10 mg/kg, po. Type of data set: ADME, organism-based. On the set-up: dose 10 mg/kg, route oral. The following applies: in vivo. The essentials: (§5)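 Mice given a single oral dose of 10 mg/kg. Plasma concentration measured in µg/ml as Cmax and at 6 h.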
Data set [13] deals with Cynomolgus monkey. The data set is described as follows: Toxicity in cynomolgus monkey assessed as effect on plasma triglyceride levels at 0.1 to 10 mg/kg, po administered as single dose. It is filed as organism-based, Macaca fascicularis. The following applies: in vivo. Summed up:
as §3

The nature of data set [14]: Plasma concentration in mouse at 10 mg/kg, po measured at 6 hrs. Type of data set: ADME, organism-based. The essentials:
as §5

In data set [15] the test system is Mus musculus. The data set is described as follows: Effect on FAS mRNA expression in C57Bl/6 mouse liver at 1 mg/kg, po dosed daily for 7 days. Type of data set: functional, organism-based. The essentials: as §4
Data set [16] relates to Cynomolgus monkey. As to the kind of experiment: Increase in ABCA1 mRNA expression in cynomolgus monkey blood at 0.1 to 10 mg/kg, po dosed daily for 14 days measured on day 14. Type of data set: functional, organism-based. The following applies: Macaca fascicularis. Summed up:
as §3

In data set [17] the test system is Cynomolgus monkey. As to the kind of experiment: Toxicity in cynomolgus monkey assessed as effect on plasma triglyceride levels at 0.1 to 10 mg/kg, po dosed daily for 14 days. Type of data set: organism-based, Macaca fascicularis. The following applies: in vivo, 336 h. Summed up:
as §3

The source made the active and inactive calls. No cut-off for these calls is given here.

Retinoic acid receptor RXR-alpha/oxysterols receptor LXR-alpha, sequence (P19793 whole entry, one chain of several): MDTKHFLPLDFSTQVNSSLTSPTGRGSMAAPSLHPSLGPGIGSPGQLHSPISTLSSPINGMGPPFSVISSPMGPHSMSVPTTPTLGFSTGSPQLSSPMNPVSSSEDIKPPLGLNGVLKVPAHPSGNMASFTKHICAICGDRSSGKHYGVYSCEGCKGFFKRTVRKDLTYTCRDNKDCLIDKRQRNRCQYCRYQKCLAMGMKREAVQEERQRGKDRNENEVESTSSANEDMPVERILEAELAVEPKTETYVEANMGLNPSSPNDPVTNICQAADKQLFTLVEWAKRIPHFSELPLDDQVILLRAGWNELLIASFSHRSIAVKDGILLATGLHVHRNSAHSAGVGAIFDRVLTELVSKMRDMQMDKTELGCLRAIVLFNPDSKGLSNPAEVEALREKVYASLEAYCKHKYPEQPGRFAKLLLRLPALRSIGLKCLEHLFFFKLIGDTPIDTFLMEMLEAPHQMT
Retinoic acid receptor RXR-alpha/oxysterols receptor LXR-beta, sequence (P19793 whole entry, one chain of several): as above

In data set [1], `CC(C)(C)OC(=O)c1cc(C(F)(F)F)ccc1COc1ccc(CCCC(=O)O)cc1` displayed a Ki of 4900 nM.

On to `CC(C)(C)OC(=O)c1cc(C(F)(F)F)ccc1COc1ccc(-c2ccc(CC(=O)O)cc2)cc1`, for which the Ki in [2] was found to be 1000 nM; in [1], 260 nM.

For the compound `CC(C)(C)OC(=O)c1c(COc2ccc(-c3cccc(CC(=O)O)c3)cc2)ccc(C(F)(F)F)c1O`, the Efficacy came out at 3% in the data set on RAW264.7 [3], 39% in data set [4], 27% in data set [5] and 58% with RAW264.7 [6]. Besides, the EC50 amounted to 530 nM in data set [7] and 1300 nM in data set [8].

In the case of `CC(C)(C)OC(=O)c1cc(C(F)(F)F)ccc1COc1ccc(CCCCCC(=O)O)cc1`, the Ki in data set [2] amounted to 8600 nM; in [1] it was 1200 nM.

With `CC(C)(C)OC(=O)c1cc(C(F)(F)F)ccc1COc1ccc(CCCCC(=O)O)cc1`, affinity in data set [1] was put at a Ki of 630 nM.

Turning to `CC(C)(C)OC(=O)c1cc(C(F)(F)F)ccc1COc1ccc(-c2cccc(C(=O)O)c2)cc1`, the Ki came to 6300 nM in data set [2] and 3400 nM in data set [1].

Consider `CC(C)(C)OC(=O)c1c(COc2ccc(-c3ccc(CC(=O)O)cc3)cc2)ccc(C(F)(F)F)c1O`, for which the Efficacy was 57% in the data set with RAW264.7 [3], 79% in [4], 51% in data set [5] and 69% in the data set on RAW264.7 [6]. The Activity entry is “Dose-dependent effect” in the data set with Cynomolgus monkey [9]; “Non-toxic” with Mus musculus [11]; “Non-toxic” with Cynomolgus monkey [13]; “Dose-dependent effect” with Cynomolgus monkey [16]; “Non-toxic” in the data set with Cynomolgus monkey [17]. In addition, the result in the data set with Mus musculus [10] and in the data set with Mus musculus [15] was inactive. The EC50 in data set [7] stood at 160 nM; in data set [8], 510 nM. This compound also yielded a Cmax in data set [12] of 8900 ng/mL. Further, the concentration at 6 h in data set [14] amounted to 5300 ng/mL.

Consider `CC(C)(C)OC(=O)c1cc(C(F)(F)F)ccc1COc1ccc(-c2cccc(CC(=O)O)c2)cc1`, for which the Ki came to 5100 nM in [2] and 360 nM in data set [1].

Take `CC(C)(C)OC(=O)c1cc(C(F)(F)F)ccc1COc1ccc(-c2ccc(C(=O)O)cc2)cc1`: the Ki in [2] and in data set [1] was greater than 10000 nM in each case.

`CC(=O)N(C)c1ccc(OCc2ccc(C(F)(F)F)c(O)c2C(=O)OC(C)(C)C)cc1`: the values for the Efficacy in [4] and in [5] were 89% and 76%, respectively. The EC50 worked out at 260 nM in data set [7] and 280 nM in [8]. Also, in [12], the Cmax is 1000 ng/mL. Further, the Ki is 270 nM in [2] and 170 nM in data set [1]. The compound also displayed a concentration at 6 h in [14] of 670 ng/mL.

Turning to `CN(C(=O)CCC(=O)O)c1ccc(OCc2ccc(C(F)(F)F)cc2C(=O)OC(C)(C)C)cc1`, the Ki in data set [2] amounted to 4000 nM; in data set [1] it was 660 nM.

Turning to `CC(=O)N(C)c1ccc(OCc2ccc(C(F)(F)F)cc2C(=O)OC(C)(C)C)cc1`, the Efficacy in data set [4] was found to be 27%; in data set [5], 28%. Further, the 50% effective concentration (EC50) in [7] came to 210 nM; in data set [8], 310 nM. Further, the highest level in data set [12] (Cmax) was 1700 ng/mL. In addition, the values for the Ki in data set [2] and in [1] were 870 nM and 180 nM, respectively. This compound also gave a concentration at 6 h in data set [14] of 1000 ng/mL.

In general, Ki refers to a measure of affinity in units of concentration, obtained from inhibition or displacement. Usually EC50 stands for the midpoint of the concentration-response curve. As usually defined, the Cmax is the peak of the concentration-time curve.

Values taken from ChEMBL document CHEMBL3608222, “Discovery and structure-guided optimization of tert-butyl 6-(phenoxymethyl)-3-(trifluoromethyl)benzoates as liver X receptor agonists” (Bioorg Med Chem Lett, 2015).
